Measured values published in ChEMBL document CHEMBL2407047, “Molecular design, synthesis and biological evaluation of 1,4-dihydro-4-oxoquinoline ribonucleosides as TcGAPDH inhibitors with trypanocidal activity” (Bioorg Med Chem Lett, 2013).

Columns and labels:
[1] = compound: COc1ccc2c(c1)c(=O)c(C(=O)O)cn2[C@@H]1O[C@H](CO)[C@@H](O)[C@H]1O; assay: (§1) Competitive inhibition of Trypanosoma cruzi glycosomal GAPDH assessed as increase in NAD+ Km by ITC method
In short: (§2)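 Enzyme assays were run by isothermal titration calorimetry (ITC), probing the GAPDH NAD+ cosubstrate site and the active site. Affinity is reported as apparent Ki. Mode of inhibition was judged from how NAD+ and G3P KM and Vmax respond. Kinetic models were compared by second-order Akaike's information criterion.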

[2] = compound: Cc1ccc2c(c1)c(=O)c(C(=O)O)cn2[C@@H]1O[C@H](CO)[C@@H](O)[C@H]1O; assay: as §1; in short: as §2
[3] = compound: O=C(O)c1cn([C@@H]2O[C@H](CO)[C@@H](O)[C@H]2O)c2ccc(Br)cc2c1=O; assay: as §1; in short: as §2
[4] = compound: O=C(O)c1cn([C@@H]2O[C@H](CO)[C@@H](O)[C@H]2O)c2ccc(Cl)cc2c1=O; assay: as §1; in short: as §2
[5] = compound: COc1ccc2c(=O)c(C(=O)O)cn([C@@H]3O[C@H](CO)[C@@H](O)[C@H]3O)c2c1; assay: as §1; in short: as §2
[6] = compound: O=C(O)c1cn([C@@H]2O[C@H](CO)[C@@H](O)[C@H]2O)c2cc(Br)ccc2c1=O; assay: as §1; in short: as §2
[7] = compound: Cc1ccc2c(=O)c(C(=O)O)cn([C@@H]3O[C@H](CO)[C@@H](O)[C@H]3O)c2c1; assay: as §1; in short: as §2

B1: Glyceraldehyde-3-phosphate dehydrogenase, glycosomal (Trypanosoma cruzi), P22513 (protein)
chain: MPIKVGINGFGRIGRMVFQALCEDGLLGTEIDVVAVVDMNTDAEYFAYQMRYDTVHGKFKYEVTTTKSSPSVAKDDTLVVNGHRILCVKAQRNPADLPWGKLGVEYVIESTGLFTAKAAAEGHLRGGARKVVISAPASGGAKTLVMGVNHHEYNPSEHHVVSNASCTTNCLAPIVHVLVKEGFGVQTGLMTTIHSYTATQKTVDGVSVKDWRGGRAAAVNIIPSTTGAAKAVGMVIPSTQGKLTGMSFRVPTPDVSVVDLTFTAARDTSIQEIDAALKRASKTYMKGILGYTDEELVSADFINDNRSSIYDSKATLQNNLPKERRFFKIVSWYDNEWGYSHRVVDLVRHMASKDRSARL
B1 was tested, and the Km [1] was 47 µM, the Km [2] was 48.5 µM and the Km [3] was 62.6 µM. It also gave a Km [4] of 63.4 µM, a Km [5] of 67.7 µM and a Km [6] of 50 µM. The Km [7] was 46.9 µM.
